Measurements gathered from unrelated publications.
Each line is one published result; the experiments were not run side by side.
Target: Ephrin type-A receptor 3 (EPHA3, Homo sapiens, UniProt P29320)
Residues used in one study (P29320 21-983): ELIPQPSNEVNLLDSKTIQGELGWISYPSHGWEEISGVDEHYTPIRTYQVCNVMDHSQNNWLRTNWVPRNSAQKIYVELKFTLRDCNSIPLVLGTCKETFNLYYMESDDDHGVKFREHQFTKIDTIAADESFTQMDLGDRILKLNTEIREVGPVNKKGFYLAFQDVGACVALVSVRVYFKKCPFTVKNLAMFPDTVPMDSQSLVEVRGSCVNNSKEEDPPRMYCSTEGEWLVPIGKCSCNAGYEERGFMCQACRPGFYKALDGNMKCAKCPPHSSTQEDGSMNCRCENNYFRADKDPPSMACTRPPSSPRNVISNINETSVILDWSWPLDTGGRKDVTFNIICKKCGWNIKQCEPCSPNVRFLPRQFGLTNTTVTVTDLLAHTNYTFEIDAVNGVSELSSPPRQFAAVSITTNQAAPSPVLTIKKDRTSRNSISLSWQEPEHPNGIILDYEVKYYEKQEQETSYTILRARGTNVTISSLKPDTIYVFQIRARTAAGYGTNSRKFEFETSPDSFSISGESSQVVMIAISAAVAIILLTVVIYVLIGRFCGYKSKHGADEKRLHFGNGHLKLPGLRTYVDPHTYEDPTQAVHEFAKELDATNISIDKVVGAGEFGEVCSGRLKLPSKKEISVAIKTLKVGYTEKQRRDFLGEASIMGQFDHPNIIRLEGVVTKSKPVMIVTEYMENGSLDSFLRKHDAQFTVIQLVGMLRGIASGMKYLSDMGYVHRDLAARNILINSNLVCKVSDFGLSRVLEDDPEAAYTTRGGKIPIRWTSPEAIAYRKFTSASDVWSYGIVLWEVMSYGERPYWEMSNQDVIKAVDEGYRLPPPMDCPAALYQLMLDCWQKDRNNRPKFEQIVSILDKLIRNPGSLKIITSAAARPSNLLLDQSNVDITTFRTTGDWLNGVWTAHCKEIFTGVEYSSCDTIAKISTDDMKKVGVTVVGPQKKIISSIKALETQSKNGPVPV

SMILES | assay | setting | remaining binding
FC(F)(F)Oc1cccc(-c2cnc3ccc(-c4ccncc4)nn23)c1 | cell-free assay, competition with immobilised ligand | 5 µM | 76%
N[C@H]1CCN(c2nccc(-c3cnn4ncccc34)n2)C1 | binding | 1 µM | 98%
Cc1nc(C2CCN(C(=O)c3ccc(OC(F)(F)F)cc3N)CC2)c2ncc(N3CCN(C)CC3)cc2n1 | cell-free assay, competition with immobilised ligand | 1 µM | 92%
C[C@@H]1CCN(c2nccc(-c3cnn4ncccc34)n2)C1 | binding | 1 µM | 61%
Cc1cc(NC(=O)c2cccc(S(F)(F)(F)(F)F)c2)cc(-n2ccn3nc(-c4cccnc4)cc23)c1 | cell-free assay, competition with immobilised ligand | 1 µM | 100%
O=C(Nc1c[nH]nc1C(=O)NC1CCNCC1)c1cc(F)cc(F)c1 | binding, competition with immobilised ligand | 1 µM | 100%
c1cnn2ncc(-c3ccnc(N4CCC45COC5)n3)c2c1 | binding | 1 µM | 68%
CC(=O)N1CCC(c2ccc(C(=O)NC3=NCCN3)cc2C(F)(F)F)CC1 | cell-free assay, competition with immobilised ligand | 1 µM | 95%
CCN1CCN(Cc2ccc(C(=O)Nc3ccc(C)c(Oc4ccc5c(c4)CC(=O)N5)c3)cc2C(F)(F)F)CC1 | binding, competition with immobilised ligand | 1 µM | 76%
C=CC(=O)N1CCC(C(=O)NCC(=O)N2CCN(c3nc(-c4cnc(N)nc4C(F)F)nc(N4CCOCC4)n3)CC2)CC1 | binding, competition with immobilised ligand | 1 µM | 90%
Cn1nc(C(=O)NCc2ccc(C(=O)O)cc2)cc1-c1ccc2[nH]ccc2c1 | cell-free assay, competition with immobilised ligand | 0.1 µM | 89%
CN(C)c1ncc(F)c(-c2cnn3ncccc23)n1 | binding | 1 µM | 100%
O=C(c1ccc(Nc2nccc(-c3cc4ccccc4s3)n2)cc1)N1CCC(N2CCCC2)CC1 | binding, competition with immobilised ligand | 1 µM | 94%
F[C@@H]1CCN(c2nccc(-c3cnn4ncccc34)n2)C1 | binding | 1 µM | 90%
C[C@H](c1cccc(C#N)c1)n1cc(Cl)cc(C(N)=O)c1=N | cell-free assay, competition with immobilised ligand | 1 µM | 100%
O=C(c1ccc(Nc2ncc(Cl)c(-c3cc4ccccc4s3)n2)cc1)N1CCC(N2CCCC2)CC1 | binding, competition with immobilised ligand | 1 µM | 84%
COc1cnc(Nc2cccc(S(N)(=O)=O)c2)nc1N1CCN(c2ccccc2)C(=O)C1 | binding, competition with immobilised ligand | 1 µM | 98%
CN(C)c1nccc(-c2cnc3ncccn23)n1 | binding | 1 µM | 100%
C[C@H](c1ccnc(Nc2nc3ccc(-c4cc(N(C)C)ncn4)cc3[nH]2)c1)N1CCN(C(=O)CC(F)(F)F)CC1 | cell-free assay, competition with immobilised ligand | 0.1 µM | 100%
COc1cnc(Nc2cccc(S(N)(=O)=O)c2)nc1N1CCN(c2ccccc2)CC1 | binding, competition with immobilised ligand | 1 µM | 73%
